Experimental data from the M2OR odorant receptor database.

Assays:
Settings in all cases: stereoisomer not certain
OR10H4 (Homo sapiens) = biological target: T1, OR10H4 (Homo sapiens) (UniProt Q8NGA5)
T1 sequence (whole entry): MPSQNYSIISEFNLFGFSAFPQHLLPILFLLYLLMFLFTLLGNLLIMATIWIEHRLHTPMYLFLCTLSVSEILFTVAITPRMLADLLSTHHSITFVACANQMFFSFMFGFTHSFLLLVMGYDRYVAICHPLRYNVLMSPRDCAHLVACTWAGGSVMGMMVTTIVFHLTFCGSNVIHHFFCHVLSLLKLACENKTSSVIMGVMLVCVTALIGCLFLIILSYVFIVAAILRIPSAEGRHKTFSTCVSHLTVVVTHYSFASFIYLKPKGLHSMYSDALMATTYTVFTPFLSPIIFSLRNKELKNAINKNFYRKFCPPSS
Method in brief: (§1)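 Each receptor–molecule pair is labelled responsive or non-responsive (inactive) according to whether the original authors judged the measured signal statistically different from baseline. The data were taken from the main text and supplementary material of published papers and checked for typos and inconsistencies. Assay methods differed by source, with transient luciferase assays in mammalian cell lines being common.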

OR10H5 (Homo sapiens) = biological target: T2, OR10H5 (Homo sapiens) (UniProt Q8NGA6)
T2 sequence (whole entry): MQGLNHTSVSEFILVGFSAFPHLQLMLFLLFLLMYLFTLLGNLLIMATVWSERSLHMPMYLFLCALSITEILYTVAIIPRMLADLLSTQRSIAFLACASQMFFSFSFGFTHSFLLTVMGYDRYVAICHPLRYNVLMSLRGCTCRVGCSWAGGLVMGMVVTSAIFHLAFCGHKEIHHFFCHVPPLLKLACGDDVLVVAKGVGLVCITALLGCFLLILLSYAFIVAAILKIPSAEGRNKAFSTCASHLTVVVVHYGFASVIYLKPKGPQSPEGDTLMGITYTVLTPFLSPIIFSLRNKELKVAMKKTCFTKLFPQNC
Method in brief: as §1

OR10J1 (Homo sapiens) = biological target: T3, OR10J1 (Homo sapiens) (UniProt P30954)
T3 sequence (whole entry): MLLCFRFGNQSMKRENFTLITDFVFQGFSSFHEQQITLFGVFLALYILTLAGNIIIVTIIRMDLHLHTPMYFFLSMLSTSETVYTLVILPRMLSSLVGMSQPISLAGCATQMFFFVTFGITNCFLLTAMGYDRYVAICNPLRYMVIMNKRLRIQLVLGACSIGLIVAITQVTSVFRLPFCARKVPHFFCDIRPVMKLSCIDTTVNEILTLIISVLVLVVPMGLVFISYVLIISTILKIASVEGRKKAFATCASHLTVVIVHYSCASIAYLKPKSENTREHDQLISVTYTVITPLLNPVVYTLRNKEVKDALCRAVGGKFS
Method in brief: as §1

OR10J3 (Homo sapiens) = biological target: T4, OR10J3 (Homo sapiens) (UniProt Q5JRS4)
T4 sequence (whole entry): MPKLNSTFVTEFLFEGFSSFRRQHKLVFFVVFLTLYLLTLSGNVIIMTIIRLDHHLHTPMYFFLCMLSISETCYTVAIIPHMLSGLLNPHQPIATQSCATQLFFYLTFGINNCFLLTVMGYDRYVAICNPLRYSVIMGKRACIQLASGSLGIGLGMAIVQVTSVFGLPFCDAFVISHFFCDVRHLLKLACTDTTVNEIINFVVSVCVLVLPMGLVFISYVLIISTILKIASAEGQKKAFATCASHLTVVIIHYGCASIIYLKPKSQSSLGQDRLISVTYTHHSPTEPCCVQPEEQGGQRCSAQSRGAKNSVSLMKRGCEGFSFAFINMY
Method in brief: as §1

OR10J5 (Homo sapiens) = biological target: T5, OR10J5 (Homo sapiens) (UniProt Q8NHC4)
T5 sequence (whole entry): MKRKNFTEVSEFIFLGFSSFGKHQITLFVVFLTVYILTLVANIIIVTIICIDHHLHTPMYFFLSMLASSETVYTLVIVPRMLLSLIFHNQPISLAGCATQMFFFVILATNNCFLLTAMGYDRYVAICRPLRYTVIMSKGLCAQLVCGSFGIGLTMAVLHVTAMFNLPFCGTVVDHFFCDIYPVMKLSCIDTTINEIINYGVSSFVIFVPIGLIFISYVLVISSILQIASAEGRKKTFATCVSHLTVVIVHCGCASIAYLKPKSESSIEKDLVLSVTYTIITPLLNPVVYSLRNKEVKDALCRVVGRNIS
Method in brief: as §1

OR10K1 (Homo sapiens) = biological target: T6, OR10K1 (Homo sapiens) (UniProt Q8NGX5)
T6 sequence (whole entry): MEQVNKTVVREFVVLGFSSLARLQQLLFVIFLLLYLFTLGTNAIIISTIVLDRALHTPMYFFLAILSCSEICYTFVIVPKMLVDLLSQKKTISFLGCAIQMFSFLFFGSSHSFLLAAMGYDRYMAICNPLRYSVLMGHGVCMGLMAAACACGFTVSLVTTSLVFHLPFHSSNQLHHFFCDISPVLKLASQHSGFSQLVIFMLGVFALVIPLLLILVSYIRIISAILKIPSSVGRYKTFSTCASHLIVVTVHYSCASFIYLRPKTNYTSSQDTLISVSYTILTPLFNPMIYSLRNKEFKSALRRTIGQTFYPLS
Method in brief: as §1

OR10P1 (Homo sapiens) = biological target: T7, OR10P1 (Homo sapiens) (UniProt Q8NGE3)
T7 sequence (whole entry): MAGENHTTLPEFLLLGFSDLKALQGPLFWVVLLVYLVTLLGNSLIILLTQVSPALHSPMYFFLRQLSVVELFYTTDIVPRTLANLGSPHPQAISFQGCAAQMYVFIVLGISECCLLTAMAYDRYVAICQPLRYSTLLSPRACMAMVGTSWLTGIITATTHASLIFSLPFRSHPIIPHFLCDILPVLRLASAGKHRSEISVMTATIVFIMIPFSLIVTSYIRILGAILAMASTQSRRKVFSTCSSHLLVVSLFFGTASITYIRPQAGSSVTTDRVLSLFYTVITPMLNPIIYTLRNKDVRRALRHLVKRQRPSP
Method in brief: as §1

OR10Q1 (Homo sapiens) = biological target: T8, OR10Q1 (Homo sapiens) (UniProt Q8NGQ4)
T8 sequence (whole entry): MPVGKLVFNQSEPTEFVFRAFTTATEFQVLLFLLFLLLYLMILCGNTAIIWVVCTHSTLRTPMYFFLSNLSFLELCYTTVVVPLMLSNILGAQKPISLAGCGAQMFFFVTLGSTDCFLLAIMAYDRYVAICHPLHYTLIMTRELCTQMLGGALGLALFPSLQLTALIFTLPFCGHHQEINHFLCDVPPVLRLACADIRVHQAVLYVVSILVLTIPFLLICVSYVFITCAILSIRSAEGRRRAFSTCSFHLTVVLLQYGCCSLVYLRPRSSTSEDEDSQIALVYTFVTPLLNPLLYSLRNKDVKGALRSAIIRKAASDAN
Method in brief: as §1

OR10R2 (Homo sapiens) = biological target: T9, OR10R2 (Homo sapiens) (UniProt Q8NGX6)
T9 sequence (whole entry): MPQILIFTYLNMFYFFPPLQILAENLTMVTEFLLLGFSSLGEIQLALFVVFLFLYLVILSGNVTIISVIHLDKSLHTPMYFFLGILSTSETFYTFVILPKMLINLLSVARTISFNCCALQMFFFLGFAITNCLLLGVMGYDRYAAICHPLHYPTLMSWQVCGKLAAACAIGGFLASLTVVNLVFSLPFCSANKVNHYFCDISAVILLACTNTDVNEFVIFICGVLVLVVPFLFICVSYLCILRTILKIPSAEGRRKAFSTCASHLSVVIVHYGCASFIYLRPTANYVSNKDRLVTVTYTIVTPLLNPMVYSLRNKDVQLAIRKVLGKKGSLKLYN
Method in brief: as §1

OR10S1 (Homo sapiens) = biological target: T10, OR10S1 (Homo sapiens) (UniProt Q8NGN2)
T10 sequence (whole entry): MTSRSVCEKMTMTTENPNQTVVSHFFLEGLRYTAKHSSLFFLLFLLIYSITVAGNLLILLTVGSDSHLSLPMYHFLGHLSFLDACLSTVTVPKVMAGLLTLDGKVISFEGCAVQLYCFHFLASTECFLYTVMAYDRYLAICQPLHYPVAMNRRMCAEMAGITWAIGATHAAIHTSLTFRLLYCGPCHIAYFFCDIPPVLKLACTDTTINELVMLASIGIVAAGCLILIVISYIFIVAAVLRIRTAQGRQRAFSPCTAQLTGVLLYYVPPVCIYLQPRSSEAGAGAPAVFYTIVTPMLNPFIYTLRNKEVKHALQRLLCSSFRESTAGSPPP
Method in brief: as §1

OR10T2 (Homo sapiens) = biological target: T11, OR10T2 (Homo sapiens) (UniProt Q8NGX3)
T11 sequence (whole entry): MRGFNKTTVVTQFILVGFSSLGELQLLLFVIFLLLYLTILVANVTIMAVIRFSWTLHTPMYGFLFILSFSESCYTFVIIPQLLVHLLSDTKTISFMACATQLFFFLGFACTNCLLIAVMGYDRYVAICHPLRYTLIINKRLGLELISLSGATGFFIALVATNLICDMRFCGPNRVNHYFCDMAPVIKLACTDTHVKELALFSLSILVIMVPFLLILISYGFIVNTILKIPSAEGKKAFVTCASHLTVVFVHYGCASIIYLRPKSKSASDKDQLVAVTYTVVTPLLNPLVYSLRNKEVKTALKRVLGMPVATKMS
Method in brief: as §1

OR10V1 (Homo sapiens) = biological target: T12, OR10V1 (Homo sapiens) (UniProt Q8NGI7)
T12 sequence (whole entry): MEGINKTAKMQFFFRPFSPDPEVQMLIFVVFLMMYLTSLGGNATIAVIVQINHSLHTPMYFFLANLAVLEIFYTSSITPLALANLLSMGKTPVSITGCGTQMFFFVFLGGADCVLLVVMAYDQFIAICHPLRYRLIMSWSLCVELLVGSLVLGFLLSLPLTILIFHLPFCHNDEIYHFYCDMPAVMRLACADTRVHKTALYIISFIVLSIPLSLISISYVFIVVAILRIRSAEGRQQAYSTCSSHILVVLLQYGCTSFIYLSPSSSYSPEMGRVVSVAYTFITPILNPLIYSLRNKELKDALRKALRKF
Method in brief: as §1

OR10W1 (Homo sapiens) = biological target: T13, OR10W1 (Homo sapiens) (UniProt Q8NGF6)
T13 sequence (whole entry): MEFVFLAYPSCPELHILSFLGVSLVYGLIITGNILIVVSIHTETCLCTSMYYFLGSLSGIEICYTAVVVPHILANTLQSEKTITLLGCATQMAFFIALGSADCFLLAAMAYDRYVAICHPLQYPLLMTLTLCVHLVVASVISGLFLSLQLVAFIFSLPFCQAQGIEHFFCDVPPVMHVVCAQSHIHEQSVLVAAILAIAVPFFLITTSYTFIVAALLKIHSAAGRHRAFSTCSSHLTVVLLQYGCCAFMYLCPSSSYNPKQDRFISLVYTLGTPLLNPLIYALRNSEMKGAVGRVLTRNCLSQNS
Method in brief: as §1

OR10X1 (Homo sapiens) = biological target: T14, OR10X1 (Homo sapiens) (UniProt Q8NGY0)
T14 sequence (whole entry): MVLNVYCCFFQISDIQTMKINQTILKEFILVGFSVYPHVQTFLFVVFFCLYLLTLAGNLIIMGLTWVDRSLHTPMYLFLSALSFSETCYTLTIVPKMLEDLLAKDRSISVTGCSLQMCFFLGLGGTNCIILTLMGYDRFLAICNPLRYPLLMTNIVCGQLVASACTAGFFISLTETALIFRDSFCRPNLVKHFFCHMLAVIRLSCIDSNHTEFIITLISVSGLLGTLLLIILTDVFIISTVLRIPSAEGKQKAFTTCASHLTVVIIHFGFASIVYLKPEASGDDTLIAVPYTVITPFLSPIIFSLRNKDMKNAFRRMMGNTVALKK
Method in brief: as §1

OR10Z1 (Homo sapiens) = biological target: T15, OR10Z1 (Homo sapiens) (UniProt Q8NGY1)
T15 sequence (whole entry): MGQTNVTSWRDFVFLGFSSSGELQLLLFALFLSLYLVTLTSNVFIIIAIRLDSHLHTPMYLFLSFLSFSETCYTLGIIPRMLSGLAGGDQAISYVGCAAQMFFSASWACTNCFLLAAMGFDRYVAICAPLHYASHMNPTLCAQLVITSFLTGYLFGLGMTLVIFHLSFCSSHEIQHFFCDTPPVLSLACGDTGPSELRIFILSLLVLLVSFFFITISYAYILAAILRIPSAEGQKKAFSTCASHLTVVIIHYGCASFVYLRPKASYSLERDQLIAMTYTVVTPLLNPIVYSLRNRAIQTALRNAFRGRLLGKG
Method in brief: as §1

OR11A1 (Homo sapiens) = biological target: T16, OR11A1 (Homo sapiens) (UniProt Q9GZK7)
T16 sequence (whole entry): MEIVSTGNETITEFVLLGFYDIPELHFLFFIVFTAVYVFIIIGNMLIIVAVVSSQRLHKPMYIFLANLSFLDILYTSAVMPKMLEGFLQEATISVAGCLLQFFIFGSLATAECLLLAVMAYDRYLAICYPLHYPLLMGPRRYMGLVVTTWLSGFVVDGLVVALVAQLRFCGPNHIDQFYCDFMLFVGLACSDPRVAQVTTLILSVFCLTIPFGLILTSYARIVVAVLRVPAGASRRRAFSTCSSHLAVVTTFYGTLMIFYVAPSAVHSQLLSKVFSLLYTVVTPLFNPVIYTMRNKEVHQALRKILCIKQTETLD
Method in brief: as §1

OR11G2 (Homo sapiens) = biological target: T17, OR11G2 (Homo sapiens) (UniProt Q8NGC1)
T17 sequence (whole entry): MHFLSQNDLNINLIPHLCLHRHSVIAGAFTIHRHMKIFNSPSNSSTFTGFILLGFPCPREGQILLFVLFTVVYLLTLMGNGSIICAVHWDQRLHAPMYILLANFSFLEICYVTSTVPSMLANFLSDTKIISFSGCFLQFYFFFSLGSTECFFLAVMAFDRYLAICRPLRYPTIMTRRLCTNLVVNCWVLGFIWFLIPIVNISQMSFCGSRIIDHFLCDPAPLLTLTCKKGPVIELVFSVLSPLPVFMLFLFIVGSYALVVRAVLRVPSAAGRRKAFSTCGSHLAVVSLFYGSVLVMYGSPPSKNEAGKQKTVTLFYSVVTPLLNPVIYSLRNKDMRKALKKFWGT
Method in brief: as §1

OR11H1 (Homo sapiens) = biological target: T18, OR11H1 (Homo sapiens) (UniProt Q8NG94)
T18 sequence (whole entry): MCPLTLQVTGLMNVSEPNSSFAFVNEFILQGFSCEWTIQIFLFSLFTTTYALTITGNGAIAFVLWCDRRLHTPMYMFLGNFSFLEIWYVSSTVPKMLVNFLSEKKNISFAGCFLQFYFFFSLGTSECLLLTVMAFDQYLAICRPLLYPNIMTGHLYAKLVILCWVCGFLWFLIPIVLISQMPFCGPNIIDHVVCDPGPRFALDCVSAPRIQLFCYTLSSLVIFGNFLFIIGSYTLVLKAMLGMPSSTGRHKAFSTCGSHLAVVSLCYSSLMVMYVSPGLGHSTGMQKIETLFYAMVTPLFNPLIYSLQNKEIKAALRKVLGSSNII
Method in brief: as §1

Measured: odorant receptor agonist call;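 also: active if original authors judged signal statistically different from baseline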

CCC1OC(=O)C(O)=C1C (stereo not given)
inactive: all assays above

CCCCCCOC(C)=O
inactive: OR10J5 (Homo sapiens)

CCCCCCCCC(=O)O
inactive: OR10J5 (Homo sapiens)
